Reference: ChEMBL document CHEMBL4304759, “Identifying Novel Anti-Osteoporosis Leads with a Chemotype-Assembly Approach” (J Med Chem, 2019)
Active and inactive are the calls of the source.

Key:
BMDM [1] = test: (§1) Anti-osteoporosis activity in C57BL/6 mouse bone marrow macrophages assessed as inhibition of M-CSF/RANKL-induced osteoclast differentiation by measuring reduction in NFATc1 gene expression at 0.1 uM supplemented with fresh medium containing compounds every 2 days for 5 by trizol-reagent based RT-PCR analysis; type: functional, cell-based
In short: (§2)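 BMMs from femur/tibia of six-week-old C57BL/6 mice, seeded at 1×10^5 cells/well in complete α-MEM (10% FBS) with M-CSF 30 ng/mL and GST-rRANKL 100 ng/mL, with or without compound at 0.1 μM for 5 days. RNA extracted with TRIzol, reverse-transcribed, then qPCR with SYBR-type premix: 40 cycles of 95 °C 10 s, 56 °C 10 s, 72 °C 30 s.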

Rattus norvegicus [2] = test: Anti-osteoporosis activity in ovariectomized Sprague-Dawley rat assessed as reduction in femur bone mass loss at 10 mg/kg/day, po for 3 months measured post-last dose by micro-CT analysis; type: functional, organism-based
BMDM [3] = test: as §1, with “c-FOS” for “NFATc1”; type: functional, cell-based; in short: as §2
[4] = Toxicity in ovariectomized Sprague-Dawley rat assessed as effect on blood urea nitrogen level at 10 mg/kg/day, po for 3 months measured post-last dose; type: organism-based; conditions: in vivo
[5] = Toxicity in ovariectomized Sprague-Dawley rat assessed as effect on total cholesterol level at 10 mg/kg/day, po for 3 months measured post-last dose; type: organism-based; conditions: in vivo
[6] = Cardiotoxicity in ovariectomized Sprague-Dawley rat assessed as effect on heart at 10 mg/kg/day, po for 3 months measured post-last dose; type: toxicity, organism-based; conditions: in vivo
[7] = Toxicity in ovariectomized Sprague-Dawley rat assessed as effect on spleen at 10 mg/kg/day, po for 3 months measured post-last dose; type: organism-based; conditions: in vivo
Rattus norvegicus [8] = test: Anti-osteoporosis activity in ovariectomized Sprague-Dawley rat assessed as reduction in serum CTX1 level at 10 mg/kg/day, po for 3 months measured post-last dose; type: functional, organism-based
[9] = Toxicity in ovariectomized Sprague-Dawley rat assessed as effect on creatinine level at 10 mg/kg/day, po for 3 months measured post-last dose; type: organism-based; conditions: in vivo
BMDM [10] = test: as §1, with “TRAcP” for “NFATc1”; type: functional, cell-based; in short: as §2
[11] = Hepatotoxicity in ovariectomized Sprague-Dawley rat assessed as effect on liver at 10 mg/kg/day, po for 3 months measured post-last dose; type: toxicity, organism-based; conditions: in vivo
[12] = Toxicity in ovariectomized Sprague-Dawley rat assessed as effect on alkaline phosphatase level at 10 mg/kg/day, po for 3 months measured post-last dose; type: organism-based; conditions: in vivo
BMDM [13] = test: Anti-osteoporosis activity in C57BL/6 mouse bone marrow macrophages assessed as inhibition of M-CSF/RANKL-induced osteoclast differentiation supplemented with fresh medium containing compounds every 2 days for 5 measured post-last dose by TRAP staining based assay; type: functional, cell-based
In short: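 Mouse (C57BL/6, 6-week) BMMs were plated at 6×10³ cells/well with M-CSF 30 ng/mL overnight, then given complete α-MEM with M-CSF and GST-rRANKL 100 ng/mL plus compound at varied concentrations, refreshed every 2 days. At day 5 cells were fixed in 4% paraformaldehyde and TRAcP-stained; TRAcP+ cells with >3 nuclei were counted.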

C3H 10T1/2 [14] = test: Osteogenic activity in mouse C3H10T1/2 cells assessed as effect on osteogenic medium-induced osteoblast differentiation by measuring calcium deposition at 0.1 to 10 uM after 14 days by alizarin red dye-based assay; type: cell-based; conditions: c3h 10t1/2, 336 h
In short: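 C3H10T1/2 cells were seeded at 5×10^4 cells/cm² in α-MEM with 10% FBS for 24 h. Osteogenic induction used medium with 5% FBS, 10⁻⁷ M dexamethasone, 50 μM ascorbic acid and 10 mM β-glycerol-phosphate, with or without compound, for 14 days. Cells were fixed in 4.0% formaldehyde and stained with 0.1% Alizarin red (pH 4.4) for 5 min at room temperature.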

[15] = Toxicity in ovariectomized Sprague-Dawley rat assessed as effect on thymus at 10 mg/kg/day, po for 3 months measured post-last dose; type: organism-based; conditions: in vivo
BMDM [16] = test: as §1, with “MMP9” for “NFATc1”; type: functional, cell-based; in short: as §2
Rattus norvegicus [17] = test: Anti-osteoporosis activity in ovariectomized Sprague-Dawley rat assessed as reduction in serum PINP level at 10 mg/kg/day, po for 3 months measured post-last dose; type: functional, organism-based
BMDM [18] = test: Anti-osteoporosis activity in C57BL/6 mouse bone marrow macrophages assessed as inhibition of M-CSF/RANKL-induced osteoclast differentiation by measuring reduction in hydroxyapatite resorption at 0.01 to 1 uM measured after 48 hrs by microscopic analysis; type: functional, cell-based
In short: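 BMMs were driven to mature osteoclasts with GST-rRANKL plus M-CSF (30 ng/mL) on collagen-coated plates. Equal numbers were reseeded onto hydroxyapatite-coated wells with GST-rRANKL/M-CSF, with or without compound, for 48 h. Cells were bleached off, resorbed areas imaged by inverted microscope, and percent surface resorbed quantified.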

Rattus norvegicus [19] = test: Anti-osteoporosis activity in ovariectomized Sprague-Dawley rat assessed as femur bone mineral density loss at 10 mg/kg/day, po for 3 months measured post-last dose by dual energy X-ray absorptiometry (RVb = 19%); type: functional
[20] = Pulmonary toxicity in ovariectomized Sprague-Dawley rat assessed as effect on lung at 10 mg/kg/day, po for 3 months measured post-last dose; type: organism-based; conditions: in vivo
Rattus norvegicus [21] = test: Anti-osteoporosis activity in ovariectomized Sprague-Dawley rat assessed as reduction in serum osteocalcin level at 10 mg/kg/day, po for 3 months measured post-last dose; type: functional, organism-based
[22] = Toxicity in ovariectomized Sprague-Dawley rat assessed as effect on alanine aminotransferase level at 10 mg/kg/day, po for 3 months measured post-last dose; type: organism-based; conditions: in vivo
C3H 10T1/2 [23] = test: Cytotoxicity against mouse C3H10T1/2 cells assessed as effect on cell viability at 0.1 to 100 uM measured after 48 to 72 hrs by CCK8 assay; type: cell-based; conditions: c3h 10t1/2, 100 µM
In short: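 C3H10T1/2 cells in log phase were seeded at 6×10^3 per well and held 24 h. They were then exposed to DMSO vehicle or compound at 0.1–100 μM for 48 h or 72 h. CCK-8 was added for 30 min at 37 °C and absorbance read at 450 nm.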

[24] = Toxicity in ovariectomized Sprague-Dawley rat assessed as effect on aspartate transaminase level at 10 mg/kg/day, po for 3 months measured post-last dose; type: organism-based; conditions: in vivo
Rattus norvegicus [25] = test: Effect on serum RANKL level in ovariectomized Sprague-Dawley rat at 10 mg/kg/day, po for 3 months measured post-last dose; type: organism-based; conditions: in vivo
[26] = Renal toxicity in ovariectomized Sprague-Dawley rat assessed as effect on kidney at 10 mg/kg/day, po for 3 months measured post-last dose; type: organism-based; conditions: in vivo
[27] = Toxicity in ovariectomized Sprague-Dawley rat assessed as effect on total triglyceride level at 10 mg/kg/day, po for 3 months measured post-last dose; type: organism-based; conditions: in vivo
[28] = Toxicity in ovariectomized Sprague-Dawley rat assessed as effect on uterus at 10 mg/kg/day, po for 3 months measured post-last dose; type: organism-based; conditions: in vivo

O=C(Cn1cc(-c2ccncc2)nn1)Nc1nccs1
8%: Activity (Rattus norvegicus [19])
Non-Toxic: Activity [4] | Activity [5] | Activity [6] | Activity [7] | Activity [9] | Activity [11] | Activity [12] | Activity (C3H 10T1/2 [14]) | Activity [15] | Activity [20] | Activity [22] | Activity (C3H 10T1/2 [23]) | Activity [24] | Activity (Rattus norvegicus [25]) | Activity [26] | Activity [27] | Activity [28]
inactive: Activity (Rattus norvegicus [2])
active: inhibition (BMDM [1]) | inhibition (BMDM [3]) | Activity (Rattus norvegicus [8]) | inhibition (BMDM [10]) | inhibition (BMDM [13]) Dose-dependent effect | inhibition (BMDM [16]) | Activity (Rattus norvegicus [17]) | inhibition (BMDM [18]) | Activity (Rattus norvegicus [21])
2 nM: IC50 (BMDM [13]; C57BL/6, BMDM, 5 days)
